According to ChEMBL document CHEMBL1143720, “Vasorelaxant activity of diterpenes from Croton zambesicus and synthetic trachylobanes and their structure-activity relationships” (J Nat Prod, 2007):

Tested on: Aorta
Assay: Vasorelaxant activity against KCl-induced contraction in Wistar rat aorta
Format: functional, tissue-based
How it was run: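 Endothelium-intact aortic rings in physiological solution at 37 °C, gassed with 95% O2/5% CO2 and equilibrated 60 min. Compound added cumulatively (10^-6 to 10^-4 M; 0.3–3 or 0.3–10 µg/mL by solubility) on the plateau of 100 mM KCl depolarizing contraction. Response taken as % of initial KCl contraction. IC50 from sigmoidal fit, 95% CI, 3–6 determinations.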

IC50 | Structure (SMILES)
4.65 µM | CC1(C)CCC[C@]2(C)[C@@H]1CC[C@@]13C(=O)C4[C@H](C[C@@H]21)[C@]4(C)[C@H]3O
> 80 µM | C[C@@]1(C(O)CO)CC[C@@H]2C(O)(C1)C(O)C[C@H]1[C@@]2(C)CC[C@H](O)[C@]1(C)CO (some centres not stated)
3.5 µM | C=C1CCC[C@]2(C)[C@@H]1CC[C@@]13C(=O)C4[C@H](C[C@H]12)[C@]4(C)C3=O
12.3 µM | CO[C@]1(C)[C@@H](Br)CC[C@@]2(C)[C@@H]3C[C@H]4C5C(=O)[C@@]3(CC[C@@H]21)C(=O)[C@]54C
> 80 µM | C[C@@]12CC[C@H](O)[C@](C)(CO)[C@H]1CC[C@@]13CC4[C@H](C[C@H]12)[C@]4(C)C3
9.75 µM | C=C1[C@H]2CC[C@@]34C(=O)C5[C@H](C[C@H]3[C@]2(C)CC[C@@H]1Cl)[C@]5(C)C4=O
9.1 µM | CC1(C)CCC[C@]2(C)[C@H]3C[C@@H]4C5C(=O)[C@]3(CC[C@@H]12)[C@@H](O)[C@]54C
6.3 µM | C[C@@]12CCC(=O)[C@](C)(CO)[C@H]1CC[C@@]13CC4[C@H](C[C@H]12)[C@]4(C)C3
5.8 µM | CC1(C)CCC[C@]2(C)[C@@H]1CC[C@@]13C(=O)C4[C@H](C[C@H]12)[C@]4(C)C3=O
> 80 µM | CC1(C)[C@H]2CC[C@@]34CC5[C@H](C[C@H]3[C@]2(C)CC[C@@H]1O)[C@]5(C)C4
> 80 µM | CC1(C)C(=O)CC[C@@]2(C)[C@@H]3C[C@@H]4[C@@H]5C[C@@]3(CC[C@@H]12)C[C@@]45C
46.2 µM | C=C[C@@]1(C)CC[C@H]2C(=CC[C@H]3C(C)(C)[C@@H](O)CC[C@]23C)C1 [ISOPIMARANE]
10 µM | C[C@@H]1C[C@@H](O)[C@H]2[C@@](C)(CO)CCC[C@]2(C)[C@@]1(O)CCc1ccoc1 [MARRUBENOL]
> 80 µM | C/C(=C\CO)CCC[C@H](C)CCC[C@H](C)CCCC(C)C [TRANS-PHYTOL]

Tested on: HeLa
Assay: Cytotoxicity against human HeLa cells by MTT method
Format: cell-based
How it was run: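 HeLa human cervix carcinoma cells; viability by MTT colorimetric assay. Absorbance expressed as percent of control, with camptothecin as positive control. IC50 given as mean ± SEM.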

Structure (SMILES) | IC50
CC1(C)CCC[C@]2(C)[C@@H]1CC[C@@]13C(=O)C4[C@H](C[C@@H]21)[C@]4(C)[C@H]3O | 138 µM
CC1(C)CCC[C@]2(C)[C@@H]1CC[C@@]13[C@H](O)C4[C@H](C[C@@H]21)[C@]4(C)[C@H]3O | > 150 µM
CC1(C)C(=O)CC[C@]2(C)[C@@H]1CC[C@@]13C(=O)C4[C@H](C[C@H]12)[C@]4(C)C3=O | > 150 µM
CC1(C)CCC[C@]2(C)[C@@H]1CC[C@@]13[C@H](O)C[C@](C)(CC[C@@H]21)[C@H]3O | > 150 µM
C=C1[C@H]2CC[C@@]34C(=O)C5[C@H](C[C@H]3[C@]2(C)CC[C@@H]1Br)[C@]5(C)C4=O | > 150 µM
C=C1[C@H]2CC[C@@]34C(=O)C5[C@H](C[C@H]3[C@]2(C)CC[C@@H]1O)[C@]5(C)C4=O | > 150 µM
C=C1C[C@]23CC[C@H]4C(C)(C)C(=O)CC[C@]4(C)[C@H]2C[C@@H]1CC3=O | > 150 µM
CC(C)(C)[Si](C)(C)O[C@@]12CC[C@@]3(C)[C@@H](CC[C@]45C(=O)C6[C@@H](C[C@@H]43)[C@@]6(C)C5=O)[C@]1(C)C2 | > 150 µM
C=C1CCC[C@]2(C)[C@@H]1CC[C@@]13C(=O)C4[C@H](C[C@H]12)[C@]4(C)C3=O | 128 µM
CC1(C)CCC[C@]2(C)[C@H]3CC[C@]4(C)CC(=O)[C@]3(CC[C@@H]12)[C@H]4O | 153 µM
CC1(C)CCC[C@]2(C)[C@H]3C[C@@H]4C5C(=O)[C@]3(CC[C@@H]12)[C@H](I)[C@]54C | 150 µM
CC1(C)C(=O)CC[C@@]2(C)[C@H]1CC[C@]13C(=O)C4[C@@H](C[C@@H]12)[C@]4(C)C3=O | > 150 µM
CO[C@]1(C)[C@@H](Br)CC[C@@]2(C)[C@@H]3C[C@H]4C5C(=O)[C@@]3(CC[C@@H]21)C(=O)[C@]54C | > 150 µM
CC1(C)C(=O)CC[C@]2(C)[C@H]3C[C@@H]4C5C(=O)[C@]3(CC[C@@H]12)[C@@H](O)[C@]54C | > 150 µM
C[C@@]12CCC(=O)[C@](C)(CBr)[C@H]1CC[C@@]13C(=O)C4[C@H](C[C@H]12)[C@]4(C)C3=O | > 150 µM
C[C@@]12CC[C@H](O)[C@](C)(CO)[C@H]1CC[C@@]13CC4[C@H](C[C@H]12)[C@]4(C)C3 | 64 µM
CC1(C)C(=O)CC[C@]2(C)[C@@H]1CC[C@@]13C(=O)C4[C@H](C[C@@H]21)[C@]4(C)[C@H]3O | > 150 µM
CC1(C)[C@H](O)CC[C@]2(C)[C@@H]1CC[C@@]13C(=O)C4[C@H](C[C@@H]21)[C@]4(C)[C@H]3O | > 150 µM
C=C1[C@H]2CC[C@@]34C(=O)C5[C@H](C[C@H]3[C@]2(C)CC[C@@H]1Cl)[C@]5(C)C4=O | > 150 µM
CC1(C)CCC[C@]2(C)[C@H]3C[C@@H]4C5C(=O)[C@]3(CC[C@@H]12)[C@@H](O)[C@]54C | > 150 µM
C[C@@]12CCC(=O)[C@](C)(CO)[C@H]1CC[C@@]13CC4[C@H](C[C@H]12)[C@]4(C)C3 | 40.4 µM
CC1(C)CCC[C@]2(C)[C@@H]1CC[C@@]13C(=O)C4[C@H](C[C@H]12)[C@]4(C)C3=O | 118 µM
CC1(C)C(=O)CC[C@]2(C)[C@H]3C[C@@H]4C5C(=O)[C@]3(CC[C@@H]12)[C@H](I)[C@]54C | > 150 µM
C[C@@H]1C(=O)[C@]23CC[C@H]4C(C)(C)C(=O)CC[C@]4(C)[C@H]2C[C@@H]1CC3=O | > 150 µM
CC1=CCC[C@]2(C)[C@@H]1CC[C@@]13C(=O)C4[C@H](C[C@H]12)[C@]4(C)C3=O | 125 µM
CC1(C)[C@H]2CC[C@@]34CC5[C@H](C[C@H]3[C@]2(C)CC[C@@H]1O)[C@]5(C)C4 | 25.3 µM
CC1(C)C(=O)CC[C@@]2(C)[C@@H]3C[C@@H]4[C@@H]5C[C@@]3(CC[C@@H]12)C[C@@]45C | 33.5 µM
CC[C@@]1(O)C(=O)OCc2c1cc1n(c2=O)Cc2cc3ccccc3nc2-1 [CAMPTOTHECIN] | 0.5 µM
C=C[C@@]1(C)CC[C@H]2C(=CC[C@H]3C(C)(C)[C@@H](O)CC[C@]23C)C1 [ISOPIMARANE] | 87.8 µM
C/C(=C\CO)CCC[C@H](C)CCC[C@H](C)CCCC(C)C [TRANS-PHYTOL] | 46.6 µM

Tested on: Aorta
Assay: Vasorelaxant activity against KCl-induced contraction in Wistar rat aorta at 10 ug/ml
Format: functional
Design: scale not given: the % may be the effect or the level left
How it was run: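 Rat aortic rings at 37 °C, gassed with 95% O2/5% CO2 and equilibrated 60 min; first contraction with 100 mM KCl depolarizing solution. After washing, rings were preincubated 30 min with compound at 10 µg/mL (max 3 µg/mL if poorly soluble; DMSO ≤0.1% in bath) and KCl contraction repeated. Inhibition versus the control contraction after 40 min incubation; mean ± SEM of n.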

Structure (SMILES) | Activity
CC1(C)CCC[C@]2(C)[C@@H]1CC[C@@]13C(=O)C4[C@H](C[C@@H]21)[C@]4(C)[C@H]3O | 17.9%
CC1(C)CCC[C@]2(C)[C@@H]1CC[C@@]13[C@H](O)C4[C@H](C[C@@H]21)[C@]4(C)[C@H]3O | 73.4%
CC1(C)C(=O)CC[C@]2(C)[C@@H]1CC[C@@]13C(=O)C4[C@H](C[C@H]12)[C@]4(C)C3=O | 84.4%
CC1(C)CCC[C@]2(C)[C@@H]1CC[C@@]13[C@H](O)C[C@](C)(CC[C@@H]21)[C@H]3O | 52.2%
C=C1[C@H]2CC[C@@]34C(=O)C5[C@H](C[C@H]3[C@]2(C)CC[C@@H]1Br)[C@]5(C)C4=O | 65.5%
C=C1[C@H]2CC[C@@]34C(=O)C5[C@H](C[C@H]3[C@]2(C)CC[C@@H]1O)[C@]5(C)C4=O | 83.9%
C=C1C[C@]23CC[C@H]4C(C)(C)C(=O)CC[C@]4(C)[C@H]2C[C@@H]1CC3=O | 60.6%
C=C1CCC[C@]2(C)[C@@H]1CC[C@@]13C(=O)C4[C@H](C[C@H]12)[C@]4(C)C3=O | 9.2%
CC1(C)CCC[C@]2(C)[C@H]3CC[C@]4(C)CC(=O)[C@]3(CC[C@@H]12)[C@H]4O | 40.7%
CC1(C)CCC[C@]2(C)[C@H]3C[C@@H]4C5C(=O)[C@]3(CC[C@@H]12)[C@H](I)[C@]54C | 37.4%
CC1(C)C(=O)CC[C@@]2(C)[C@H]1CC[C@]13C(=O)C4[C@@H](C[C@@H]12)[C@]4(C)C3=O | 91.4%
CO[C@]1(C)[C@@H](Br)CC[C@@]2(C)[C@@H]3C[C@H]4C5C(=O)[C@@]3(CC[C@@H]21)C(=O)[C@]54C | 33%
CC1(C)C(=O)CC[C@]2(C)[C@H]3C[C@@H]4C5C(=O)[C@]3(CC[C@@H]12)[C@@H](O)[C@]54C | 90%
C[C@@]12CCC(=O)[C@](C)(CBr)[C@H]1CC[C@@]13C(=O)C4[C@H](C[C@H]12)[C@]4(C)C3=O | 71.8%
CC1(C)C(=O)CC[C@]2(C)[C@@H]1CC[C@@]13C(=O)C4[C@H](C[C@@H]21)[C@]4(C)[C@H]3O | 92.7%
CC1(C)[C@H](O)CC[C@]2(C)[C@@H]1CC[C@@]13C(=O)C4[C@H](C[C@@H]21)[C@]4(C)[C@H]3O | 90.3%
C=C1[C@H]2CC[C@@]34C(=O)C5[C@H](C[C@H]3[C@]2(C)CC[C@@H]1Cl)[C@]5(C)C4=O | 28.5%
CC1(C)CCC[C@]2(C)[C@H]3C[C@@H]4C5C(=O)[C@]3(CC[C@@H]12)[C@@H](O)[C@]54C | 22.1%
C[C@@]12CCC(=O)[C@](C)(CO)[C@H]1CC[C@@]13CC4[C@H](C[C@H]12)[C@]4(C)C3 | 17%
CC1(C)CCC[C@]2(C)[C@@H]1CC[C@@]13C(=O)C4[C@H](C[C@H]12)[C@]4(C)C3=O | 14.5%
CC1(C)C(=O)CC[C@]2(C)[C@H]3C[C@@H]4C5C(=O)[C@]3(CC[C@@H]12)[C@H](I)[C@]54C | 95.7%
C[C@@H]1C(=O)[C@]23CC[C@H]4C(C)(C)C(=O)CC[C@]4(C)[C@H]2C[C@@H]1CC3=O | 87.9%
CC1(C)[C@H]2CC[C@@]34CC5[C@H](C[C@H]3[C@]2(C)CC[C@@H]1O)[C@]5(C)C4 | 67.3%
C[C@]12CCC(=O)[C@@](C)(CO)[C@@H]1CC[C@]13C(=O)C4[C@@H](C[C@@H]12)[C@]4(C)C3=O | 93.1%
CC1(C)C(=O)CC[C@@]2(C)[C@@H]3C[C@@H]4[C@@H]5C[C@@]3(CC[C@@H]12)C[C@@]45C | 65.6%
C=C[C@@]1(C)CC[C@H]2C(=CC[C@H]3C(C)(C)[C@@H](O)CC[C@]23C)C1 [ISOPIMARANE] | 54.6%
C[C@@H]1C[C@@H](O)[C@H]2[C@@](C)(CO)CCC[C@]2(C)[C@@]1(O)CCc1ccoc1 [MARRUBENOL] | 7.9%
C/C(=C\CO)CCC[C@H](C)CCC[C@H](C)CCCC(C)C [TRANS-PHYTOL] | 81.4%
